Assay results published in article PMC12853403 (ACS infectious diseases, 2025).

Tests used:
Se.TRPMPZQ = experiment: Functional profiling; type: cell-based, Spirometra erinaceieuropaei
Sm.TRPMPZQ[D1677E] = experiment: Functional profiling at Sm.TRPMPZQ[D1677E] mutant; type: cell-based, Schistosoma mansoni; settings: construct lacks the cestode-specific S1 histidine
Method in brief: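 Transiently transfected HEK293 cells (Lipofectamine-2000) replated after 24 h at 20,000 cells/well. 24 h later, loaded with Fluo-4 NW for 1 h at 37 °C in HBSS with 2.5 mM probenecid and 20 mM HEPES. FLIPR Ca2+ read at room temperature: 20 s baseline, then compound, then 250 s. Peak minus basal, normalized to (±)-PZQ at the same channel. Three-parameter fit, bottom fixed at 0%. EC50 mean ± SEM, n ≥ 3 transfections.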

[1] = in humans; cited from earlier work
[2] = cited from earlier work
[3] = cited from earlier work; remark: listed apart in the source
Eg.TRPMPZQ = Eg.TRPMPZQ (Echinococcus granulosus, UniProt W6UVV9); experiment: Ca2+ reporter assay in HEK293 cells, Eg.TRPMPZQ; type: cell-based; settings: EC50 at Eg.TRPMPZQ / EC50 at Sm.TRPMPZQ
[4] = test system: E. multilocularis protoscoleces; experiment: Cestode motility assay on protoscoleces; type: cell-based; settings: Echinococcus multilocularis, read-out: EC50, motility of E. multilocularis protoscoleces

SMILES: O=C(C1CCCCC1)N1CC(=O)N2CCc3ccccc3C2C1 (stereo not shown) [PZQ, praziquantel]
- agonist character at Se.TRPMPZQ (Se.TRPMPZQ): partial agonist
- activity at Sm.TRPMPZQ[D1677E] mutant (Sm.TRPMPZQ[D1677E]): unable to be activated
- half time [1]: 2 to 3 h

SMILES: O=C(C1CCCCC1)N1CC(=O)N2CCCc3ccccc3C2C1 (stereo not shown) [epsiprantel]
- solubility [2]: very insoluble
- absorption from the gastrointestinal tract [3]: poorly absorbed

SMILES: O=C(C1CCCCC1)N1CC(=O)N2CCc3ccccc3[C@H]2C1 [(S)-PZQ]
- difference in potency between Eg.TRPMPZQ and Sm.TRPMPZQ (Eg.TRPMPZQ): ~ 100 fold

SMILES: O=C(C1CCCCC1)N1CC(=O)N2CCc3ccccc3[C@@H]2C1 [(R)-PZQ]
- difference in potency between Eg.TRPMPZQ and Sm.TRPMPZQ (Eg.TRPMPZQ): ~ 4 fold
- EC50 (Se.TRPMPZQ; read-out: EC50 at Se.TRPMPZQ, mean ± SEM): 1000 ± 300 nM
- efficacy (Bmax) at Se.TRPMPZQ (Se.TRPMPZQ; relative to (R)-PZQ at Eg.TRPMPZQ): 17 ± 0.8 % of (R)-PZQ at Eg.TRPMPZQ
- EC50 [4]: 7.7 ± 1.3 nM
